Data published in ChEMBL document CHEMBL5058577, “EUbOPEN Chemogenomics Library 2 (Multiplex)” (2022).

System: Fibroblast
Test: Multiplex assay against human fibroblast
Format: toxicity, cell-based
Outline: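 On a CQ1 microscope at 37°C and 5% CO2, live cells were imaged after compound addition. They had been stained at seeding with Hoechst33342, BioTracker Green Microtubule Cytoskeleton Dye, MitoTracker Red and Annexin V Alexa Fluor 680. CellPathfinder machine-learning gating assigned cells to Hoechst high-intensity objects or normal cells, normal cells to healthy, pyknosed or fragmented nuclei, and pyknosed cells to mitotic or apoptotic. Tubulin, mitochondrial-mass and membrane-permeability phenotypes are per cents of healthy-nucleus cells.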

[1] = 12 h, 1 µM, compound concentration 1 uM, replicate 1
[2] = 12 h, 1 µM, compound concentration 1 uM, replicate 2
[3] = 12 h, 10 µM, compound concentration 10 uM, replicate 1
[4] = 12 h, 10 µM, compound concentration 10 uM, replicate 2
[5] = 24 h, 1 µM, compound concentration 1 uM, replicate 1
[6] = 24 h, 1 µM, compound concentration 1 uM, replicate 2
[7] = 24 h, 10 µM, compound concentration 10 uM, replicate 1
[8] = 24 h, 10 µM, compound concentration 10 uM, replicate 2
[9] = 48 h, 1 µM, compound concentration 1 uM, replicate 1
[10] = 48 h, 1 µM, compound concentration 1 uM, replicate 2
[11] = 48 h, 10 µM, compound concentration 10 uM, replicate 1
[12] = 48 h, 10 µM, compound concentration 10 uM, replicate 2

Compound: Cc1c(Cc2ccc3ccccc3n2)c2cc(F)ccc2n1CC(=O)O [TIMAPIPRANT]
- Population Apoptotic (%) [1]: 41%
- Population Fragmented Nuclei (%) [1]: 12%
- Population Healthy Nuclei (%) [1]: 67%
- Population Hoechst High Intensity Objects (%) [1]: 5%
- Population Membrane Permeable-Phenotype (%) [1]: 1%
- Population Mitochondria Different-Phenotype (%) [1]: 7%
- Population Mitotic Cells (%) [1]: 58%
- Population Normal (%) [1]: 94%
- Population Pyknosed Nuclei (%) [1]: 19%
- Population Tubulin-Different-Phenotype (%) [1]: 26%
- Total Cell Count [1]: 171
- Population Apoptotic (%) [2]: 33%
- Population Fragmented Nuclei (%) [2]: 28%
- Population Healthy Nuclei (%) [2]: 49%
- Population Membrane Permeable-Phenotype (%) [2]: 9%
- Population Mitochondria Different-Phenotype (%) [2]: 4%
- Population Mitotic Cells (%) [2]: 66%
- Population Pyknosed Nuclei (%) [2]: 22%
- Population Tubulin-Different-Phenotype (%) [2]: 43%
- Total Cell Count [2]: 142
- Population Apoptotic (%) [3]: 66%
- Population Fragmented Nuclei (%) [3]: 13%
- Population Healthy Nuclei (%) [3]: 77%
- Population Hoechst High Intensity Objects (%) [3]: 2%
- Population Membrane Permeable-Phenotype (%) [3]: 0%
- Population Mitochondria Different-Phenotype (%) [3]: 7%
- Population Mitotic Cells (%) [3]: 33%
- Population Normal (%) [3]: 97%
- Population Pyknosed Nuclei (%) [3]: 8%
- Population Tubulin-Different-Phenotype (%) [3]: 35%
- Total Cell Count [3]: 147
- Population Apoptotic (%) [4]: 53%
- Population Fragmented Nuclei (%) [4]: 26%
- Population Healthy Nuclei (%) [4]: 53%
- Population Hoechst High Intensity Objects (%) [4]: 5%
- Population Membrane Permeable-Phenotype (%) [4]: 1%
- Population Mitotic Cells (%) [4]: 46%
- Population Normal (%) [4]: 95%
- Population Pyknosed Nuclei (%) [4]: 19%
- Population Tubulin-Different-Phenotype (%) [4]: 43%
- Total Cell Count [4]: 160
- Population Apoptotic (%) [5]: 33%
- Population Fragmented Nuclei (%) [5]: 9%
- Population Healthy Nuclei (%) [5]: 73%
- Population Hoechst High Intensity Objects (%) [5]: 1%
- Population Membrane Permeable-Phenotype (%) [5]: 3%
- Population Mitochondria Different-Phenotype (%) [5]: 2%
- Population Mitotic Cells (%) [5]: 66%
- Population Normal (%) [5]: 98%
- Population Pyknosed Nuclei (%) [5]: 17%
- Population Tubulin-Different-Phenotype (%) [5]: 26%
- Total Cell Count [5]: 158
- Population Apoptotic (%) [6]: 47%
- Population Fragmented Nuclei (%) [6]: 30%
- Population Healthy Nuclei (%) [6]: 52%
- Population Hoechst High Intensity Objects (%) [6]: 5%
- Population Membrane Permeable-Phenotype (%) [6]: 7%
- Population Mitochondria Different-Phenotype (%) [6]: 4%
- Population Mitotic Cells (%) [6]: 52%
- Population Normal (%) [6]: 94%
- Population Tubulin-Different-Phenotype (%) [6]: 38%
- Total Cell Count [6]: 142
- Population Apoptotic (%) [7]: 66%
- Population Fragmented Nuclei (%) [7]: 14%
- Population Healthy Nuclei (%) [7]: 77%
- Population Hoechst High Intensity Objects (%) [7]: 2%
- Population Membrane Permeable-Phenotype (%) [7]: 0%
- Population Mitochondria Different-Phenotype (%) [7]: 6%
- Population Mitotic Cells (%) [7]: 33%
- Population Normal (%) [7]: 97%
- Population Pyknosed Nuclei (%) [7]: 8%
- Population Tubulin-Different-Phenotype (%) [7]: 30%
- Total Cell Count [7]: 150
- Population Apoptotic (%) [8]: 52%
- Population Fragmented Nuclei (%) [8]: 29%
- Population Healthy Nuclei (%) [8]: 58%
- Population Hoechst High Intensity Objects (%) [8]: 7%
- Population Membrane Permeable-Phenotype (%) [8]: 3%
- Population Mitochondria Different-Phenotype (%) [8]: 10%
- Population Mitotic Cells (%) [8]: 47%
- Population Normal (%) [8]: 92%
- Population Pyknosed Nuclei (%) [8]: 12%
- Population Tubulin-Different-Phenotype (%) [8]: 52%
- Total Cell Count [8]: 164
- Population Apoptotic (%) [9]: 72%
- Population Fragmented Nuclei (%) [9]: 15%
- Population Healthy Nuclei (%) [9]: 72%
- Population Hoechst High Intensity Objects (%) [9]: 7%
- Population Membrane Permeable-Phenotype (%) [9]: 0%
- Population Mitochondria Different-Phenotype (%) [9]: 2%
- Population Mitotic Cells (%) [9]: 27%
- Population Normal (%) [9]: 92%
- Population Pyknosed Nuclei (%) [9]: 12%
- Population Tubulin-Different-Phenotype (%) [9]: 25%
- Total Cell Count [9]: 162
- Population Apoptotic (%) [10]: 61%
- Population Fragmented Nuclei (%) [10]: 36%
- Population Healthy Nuclei (%) [10]: 48%
- Population Hoechst High Intensity Objects (%) [10]: 6%
- Population Membrane Permeable-Phenotype (%) [10]: 2%
- Population Mitochondria Different-Phenotype (%) [10]: 1%
- Population Mitotic Cells (%) [10]: 38%
- Population Normal (%) [10]: 94%
- Population Pyknosed Nuclei (%) [10]: 14%
- Population Tubulin-Different-Phenotype (%) [10]: 34%
- Total Cell Count [10]: 150
- Population Apoptotic (%) [11]: 66%
- Population Fragmented Nuclei (%) [11]: 18%
- Population Healthy Nuclei (%) [11]: 75%
- Population Hoechst High Intensity Objects (%) [11]: 5%
- Population Membrane Permeable-Phenotype (%) [11]: 0%
- Population Mitochondria Different-Phenotype (%) [11]: 3%
- Population Mitotic Cells (%) [11]: 33%
- Population Normal (%) [11]: 94%
- Population Pyknosed Nuclei (%) [11]: 6%
- Population Tubulin-Different-Phenotype (%) [11]: 31%
- Total Cell Count [11]: 152
- Population Apoptotic (%) [12]: 60%
- Population Fragmented Nuclei (%) [12]: 30%
- Population Healthy Nuclei (%) [12]: 59%
- Population Hoechst High Intensity Objects (%) [12]: 2%
- Population Membrane Permeable-Phenotype (%) [12]: 1%
- Population Mitochondria Different-Phenotype (%) [12]: 1%
- Population Mitotic Cells (%) [12]: 40%
- Population Normal (%) [12]: 97%
- Population Pyknosed Nuclei (%) [12]: 9%
- Population Tubulin-Different-Phenotype (%) [12]: 37%
- Total Cell Count [12]: 157
